How the values were obtained:
Type in all cases: functional
SF-268 [1] = test: Growth inhibition of human SF268 cells after 48 hrs by sulforhodamine B assay; conditions: SF-268, 48 h
In short: (§1)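 NCI 60-cell-line panel. Cells are grown in RPMI1640 with 5% fetal calf serum and 2 mM L-glutamine, seeded at a density set by growth characteristics, and preincubated 24 h. Compound is tested at a minimum of five concentrations at 10-fold dilution, with 48 h continuous exposure. Viability is read by sulforhodamine B protein assay. GI50, TGI and LC50 come from dose-response curves.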

SK-OV-3 = test: Growth inhibition of human SKOV3 cells after 48 hrs by sulforhodamine B assay; conditions: SK-OV-3, 48 h; in short: as §1
MCF7 = test: Antiproliferative activity against human MCF7 cells assessed as cell growth at 100 uM after 48 hrs by alamar blue assay; conditions: MCF7, 48 h, read-out: Activity
In short: (§2)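 NCI three-cell-line primary screen. Cells are seeded and preincubated in microtiter plates. Compound is added at a single 10^-4 M concentration and cultures are incubated 48 h. The end-point is read with alamar blue. Results are given as percent growth relative to untreated control cells.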

HOP-92 = test: Growth inhibition of human HOP92 cells after 48 hrs by sulforhodamine B assay; conditions: HOP-92, 48 h; in short: as §1
CAKI-1 = test: Growth inhibition of human Caki1 cells after 48 hrs by sulforhodamine B assay; conditions: CAKI-1, 48 h; in short: as §1
PC-3 = test: Growth inhibition of human PC3 cells after 48 hrs by sulforhodamine B assay; conditions: PC-3, 48 h; in short: as §1
BT-549 = test: Growth inhibition of human BT549 cells after 48 hrs by sulforhodamine B assay; conditions: BT-549, 48 h; in short: as §1
SNB-75 = test: Growth inhibition of human SNB75 cells after 48 hrs by sulforhodamine B assay; conditions: SNB-75, 48 h
In short: (§3)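 NCI 60-cell-line panel (nine cancer types), with cells grown in RPMI1640 plus 5% fetal calf serum and 2 mM L-glutamine. Cells are seeded at a density that depends on the line and preincubated 24 h. Compounds are then applied at a minimum of five 10-fold dilutions over a 5-log range with 48 h continuous exposure. Viability is read by SRB protein assay, and GI50 is derived from dose-response curves in units of 10^-5 M.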

LOX IMVI = test: Growth inhibition of human LOXIMVI cells after 48 hrs by sulforhodamine B assay; in short: as §1
NCI/ADR-RES = test: Growth inhibition of human NCI/ADR-RES cells after 48 hrs by sulforhodamine B assay; in short: as §1
NCI-H460 = test: Antiproliferative activity against human NCI-H460 cells assessed as cell growth at 100 uM after 48 hrs by alamar blue assay; conditions: NCI-H460, 48 h, read-out: Activity; in short: as §2
UACC-62 = test: Growth inhibition of human UACC62 cells after 48 hrs by sulforhodamine B assay; conditions: UACC-62, 48 h; in short: as §3
NCI-H23 = test: Growth inhibition of human NCI-H23 cells after 48 hrs by sulforhodamine B assay; conditions: NCI-H23, 48 h; in short: as §1
SR = test: Growth inhibition of human SR cells after 48 hrs by sulforhodamine B assay; in short: as §3
NCI-H522 = test: Growth inhibition of human NCI-H522 cells after 48 hrs by sulforhodamine B assay; conditions: NCI-H522, 48 h; in short: as §1
SF-268 [2] = test: Antiproliferative activity against human SF268 cells assessed as cell growth at 100 uM after 48 hrs by alamar blue assay; conditions: SF-268, 48 h, read-out: Activity; in short: as §2
ACHN = test: Growth inhibition of human ACHN cells after 48 hrs by sulforhodamine B assay; in short: as §1
SN12C = test: Growth inhibition of human SN12C cells after 48 hrs by sulforhodamine B assay; in short: as §1
T47D = test: Growth inhibition of human T47D cells after 48 hrs by sulforhodamine B assay; in short: as §3
SW-620 = test: Growth inhibition of human SW620 cells after 48 hrs by sulforhodamine B assay; conditions: SW-620, 48 h; in short: as §3
UO-31 = test: Growth inhibition of human UO31 cells after 48 hrs by sulforhodamine B assay; conditions: UO-31, 48 h; in short: as §3
OVCAR-4 = test: Growth inhibition of human OVCAR4 cells after 48 hrs by sulforhodamine B assay; conditions: OVCAR-4, 48 h; in short: as §1
M14 = test: Growth inhibition of human M14 cells after 48 hrs by sulforhodamine B assay; conditions: M14, 48 h; in short: as §1
HOP-62 = test: Growth inhibition of human HOP62 cells after 48 hrs by sulforhodamine B assay; conditions: HOP-62, 48 h; in short: as §1
OVCAR-5 = test: Growth inhibition of human OVCAR5 cells after 48 hrs by sulforhodamine B assay; conditions: OVCAR-5, 48 h; in short: as §1
HCT-15 = test: Growth inhibition of human HCT15 cells after 48 hrs by sulforhodamine B assay; conditions: HCT-15, 48 h; in short: as §1
SK-MEL-28 = test: Growth inhibition of human SK-MEL-28 cells after 48 hrs by sulforhodamine B assay; conditions: SK-MEL-28, 48 h; in short: as §1
OVCAR-3 = test: Growth inhibition of human OVCAR-3 cells after 48 hrs by sulforhodamine B assay; conditions: OVCAR-3, 48 h; in short: as §1
SK-MEL-5 = test: Growth inhibition of human SK-MEL-5 cells after 48 hrs by sulforhodamine B assay; conditions: SK-MEL-5, 48 h; in short: as §1
TK-10 = test: Growth inhibition of human TK10 cells after 48 hrs by sulforhodamine B assay; conditions: TK-10, 48 h; in short: as §3
786-0 = test: Growth inhibition of human 786-0 cells after 48 hrs by sulforhodamine B assay; conditions: 786-0, 48 h; in short: as §1
[3] = read-out: LC50 (the source's name)

COc1ccc(/C=N/c2nc3[nH]nc(C)n3c(=O)c2S(=O)(=O)NN2C(=O)C(CN3CCN(C)CC3)SC2c2cccs2)cc1 (stereo not given)
GI50 (SF-268 [1]): > 100 µM
TGI (SF-268 [1]): > 100 µM
CC50 (SF-268 [1]; [3]): > 100 µM
GI50 (SK-OV-3): 5.12 µM
TGI (SK-OV-3): > 100 µM
growth at 100 µM (MCF7): 46%
GI50 (HOP-92): 9.41 µM
LC50 (HOP-92): > 100 µM
TGI (HOP-92): > 100 µM
GI50 (CAKI-1): 1.29 µM
LC50 (50% lethal concentration) (CAKI-1): > 100 µM
TGI (CAKI-1): > 100 µM
GI50 (PC-3): 2.89 µM
LC50 (concentration killing 50% of cells) (PC-3): > 100 µM
TGI (PC-3): 40 µM
GI50 (BT-549): 11.3 µM
TGI (BT-549): > 100 µM
GI50 (SNB-75): 2.01 µM
TGI (SNB-75): > 100 µM
GI50 (LOX IMVI): 2.16 µM
TGI (LOX IMVI): > 100 µM
GI50 (NCI/ADR-RES): 1.5 µM
TGI (NCI/ADR-RES): 6.98 µM
growth at 100 µM (NCI-H460): 24%
GI50 (UACC-62): 1.47 µM
TGI (UACC-62): > 100 µM
CC50 (UACC-62; [3]): > 100 µM
GI50 (NCI-H23): 1.16 µM
TGI (NCI-H23): 9.11 µM
GI50 (SR): 0.79 µM
LC50 (concentration killing 50% of cells) (SR): 13.1 µM
TGI (SR): 3.03 µM
GI50 (NCI-H522): 2.63 µM
TGI (NCI-H522): 13.3 µM
growth at 100 µM (SF-268 [2]): 58%
GI50 (ACHN): 3.18 µM
TGI (ACHN): > 100 µM
CC50 (ACHN; [3]): > 100 µM
GI50 (SN12C): 4.68 µM
LC50 (SN12C): > 100 µM
TGI (SN12C): > 100 µM
GI50 (T47D): > 100 µM
TGI (T47D): > 100 µM
GI50 (SW-620): 1.38 µM
GI50 (UO-31): 5.36 µM
LC50 (UO-31): > 100 µM
TGI (UO-31): > 100 µM
GI50 (OVCAR-4): > 100 µM
LC50 (OVCAR-4): > 100 µM
TGI (OVCAR-4): > 100 µM
GI50 (M14): 1.36 µM
LC50 (concentration killing 50% of cells) (M14): > 100 µM
TGI (M14): > 100 µM
GI50 (HOP-62): 1.7 µM
LC50 (HOP-62): > 100 µM
TGI (HOP-62): > 100 µM
GI50 (OVCAR-5): 8.31 µM
LC50 (concentration causing 50% net cell kill) (OVCAR-5): > 100 µM
TGI (OVCAR-5): > 100 µM
GI50 (HCT-15): 0.65 µM
TGI (HCT-15): > 100 µM
GI50 (SK-MEL-28): 16.4 µM
TGI (SK-MEL-28): > 100 µM
GI50 (OVCAR-3): 0.88 µM
LC50 (concentration killing 50% of cells) (OVCAR-3): > 100 µM
TGI (OVCAR-3): > 100 µM
GI50 (SK-MEL-5): 0.72 µM
TGI (SK-MEL-5): 7.11 µM
CC50 (SK-MEL-5; [3]): > 100 µM
GI50 (TK-10): 5.9 µM
LC50 (TK-10): > 100 µM
TGI (TK-10): > 100 µM
GI50 (786-0): 3.93 µM
TGI (786-0): > 100 µM
CC50 (786-0; [3]): > 100 µM
